Published values pooled from the literature.
Each line is one published result; the experiments were not run side by side.
MAP2K6: Dual specificity mitogen-activated protein kinase kinase 6 (MAP2K6, Homo sapiens, UniProt P52564)

SMILES	target	assay	conditions	quantity	result
CCN(CC)c1ccc(C2=NNC(=O)CC2C)cc1[N+](=O)[O-] (stereo not shown)	MAP2K6	enzyme activity, inhibitor	10 µM	remaining activity	97%
CNC(=O)c1cc(Oc2ccc(NC(=O)Nc3ccc(Cl)c(C(F)(F)F)c3)cc2)ccn1	MAP2K6	enzyme activity, inhibitor	10 µM	inhibition	99%
Oc1cccc(-c2nc(N3CCOCC3)c3oc4ncccc4c3n2)c1	MAP2K6	enzyme activity, inhibitor	10 µM	remaining activity	107%
Cn1c2c(c3ccc(Cl)c(Cl)c31)C(C#N)C(C)(C)NC2=O (stereo not shown)	MAP2K6	thermal stability, DSF	10 µM	ΔTm	0.2 °C
Cc1ccc(Nc2nccc(N(C)c3ccc4c(C)n(C)nc4c3)n2)cc1S(N)(=O)=O	MAP2K6	enzyme activity, inhibitor	0.3 µM	inhibition	-10%
CN1CCC2(CC1)NC(=O)c1c(c3ccc(Cl)c(Cl)c3n1C)C2C#N (racemic)	MAP2K6	thermal stability, DSF	10 µM	ΔTm	0 °C
FC(F)c1nc2ccccc2n1-c1nc(N2CCOCC2)nc(N2CCOCC2)n1	MAP2K6	enzyme activity, inhibitor	10 µM	remaining activity	83%
Nc1ncnc2occ(-c3ccc(NC(=O)Nc4cc(C(F)(F)F)ccc4F)cc3)c12	MAP2K6	cell-free assay, inhibitor	20 µM	remaining signal	58%
CC[C@H](CO)Nc1nc(NCc2ccccc2)c2ncn(C(C)C)c2n1	MAP2K6	cell-free assay	0.5 µM	remaining signal	98.2%
CN(C)C1CCN(CC#Cc2nn(C3CCCC3)c3nc(NCc4ccccc4)ncc23)C1 (stereo not shown)	MAP2K6	enzyme activity, inhibitor, FRET	1 µM	inhibition	6%
C[C@H](c1ccc(F)cc1)N(Cc1cccc(C(=O)O)c1)C(=O)c1cnc2ccccc2c1	MAP2K6	cell-free assay, competition with immobilised ligand	1 µM	remaining binding	100%
Nc1nc(Nc2ccc(S(N)(=O)=O)cc2)nn1C(=O)c1c(F)cccc1F	MAP2K6	cell-free assay	0.5 µM	remaining signal	90.5%
CC(C)(O)[C@H]1CC[C@H](Nc2ccc3ncc(-c4cccc(C(F)(F)F)c4)n3n2)CC1	MAP2K6	enzyme activity, inhibitor	1 µM	remaining activity	90.6%
Cn1c2c(c3ccc(Cl)c(Cl)c31)C(C#N)C1(CCOCC1)NC2=O (stereo not shown)	MAP2K6	thermal stability, DSF	10 µM	ΔTm	0 °C
O=C(Nc1cnn(-c2csc(C(=O)NC3COC3)c2)c1)Nc1ccccc1Cl	MAP2K6	enzyme activity, inhibitor	5 µM	remaining activity	96.4%
COc1cc(Nc2cnc(C#N)c(O[C@H](C)CN(C)C)n2)ncc1-c1cnn(C)c1	MAP2K6	enzyme activity, inhibitor, radiometric	1 µM	remaining activity	71%
Cc1c[nH]c2nccc(Oc3c(F)cc(Nc4cc(Cl)nc(N)n4)cc3F)c12	MAP2K6	cell-free assay, competition with immobilised ligand	0.1 µM	remaining binding	99%

SMILES	target	assay	conditions	quantity	result
CCN(CC)CCNC(=O)c1c(C)[nH]c(/C=C2\C(=O)Nc3ccc(F)cc32)c1C	MAP2K6	cell-free assay	0.5 µM	remaining signal	75.9%
CN(C)C(=O)Cn1cc(-c2nc([C@@](C)(c3ccc(-c4cnc(N)nc4)cc3)C3CC3)no2)cn1	MAP2K6	cell-free assay, competition with immobilised ligand	1 µM	remaining binding	100%
Cn1c2c(c3ccc(Cl)c(Cl)c31)C(C#N)C1(CCNCC1)NC2=O (racemic)	MAP2K6	thermal stability, DSF	10 µM	ΔTm	0.3 °C
O=C(Nc1cnc(Oc2ccc(F)cc2)nc1)N1CCc2ncccc2[C@@H]1c1ccc(F)cc1	MAP2K6	cell-free assay, competition with immobilised ligand	1 µM	remaining binding	77%
Cc1ccc(C(=O)Nc2ccc(CN3CCN(C)CC3)c(C(F)(F)F)c2)cc1C#Cc1cnc2cccnn12	MAP2K6	enzyme activity, inhibitor	23.5 nM	remaining activity	100%
Cc1cnc(NC2CCOCC2)nc1-n1cnc(C(=O)NC(CN)c2cc(F)cc(Cl)c2)c1 (stereo not shown)	MAP2K6	enzyme activity, inhibitor, radiometric	1 µM	remaining activity	96%
CC(C)(C)c1nc2c(s1)c1nc(N)ncc1c1ccc(NS(=O)(=O)c3c(F)cccc3F)c(F)c12	Dual specificity mitogen-activated protein kinase kinase 6 (MAP2K6, Homo sapiens, UniProt P52564, S207D/T211D)	enzyme activity, inhibitor, radiometric	1 µM	remaining activity	70%
CNCc1ccc(-c2cc(-c3nc(-c4ccc(S(=O)(=O)C(C)C)cc4)cnc3N)on2)cc1	MAP2K6	enzyme activity, inhibitor	0.4 µM	inhibition	15%
O=C1NC(=O)c2cc(Nc3ccc(F)cc3)c(Nc3ccc(F)cc3)cc21	MAP2K6	cell-free assay	0.5 µM	remaining signal	110%
Cc1nc(Cc2cccc(C(F)(F)F)c2)sc1-c1ccc(C(N)=O)nc1	MAP2K6	cell-free assay, competition with immobilised ligand	1 µM	remaining binding	69%
Cn1c2c(Cl)c(Cl)ccc2c2cc[nH]c(=O)c21	MAP2K6	thermal stability, DSF	10 µM	ΔTm	0.2 °C
CN(C)CC#Cc1ccc(OCCCc2sc(N3CCc4cccc(C(=O)Nc5nc6ccccc6s5)c4C3)nc2C(=O)O)c(F)c1	MAP2K6	cell-free assay, competition with immobilised ligand	1 µM	remaining binding	100%
CS(=O)(=O)CCNCc1ccc(-c2ccc3ncnc(Nc4ccc(OCc5cccc(F)c5)c(Cl)c4)c3c2)o1	MAP2K6	cell-free assay	0.5 µM	remaining signal	95.4%
Cn1cc(Cl)c2c(Oc3c(F)cc(Nc4cc(Cl)nc(N)n4)cc3F)ccnc21	MAP2K6	cell-free assay, competition with immobilised ligand	0.1 µM	remaining binding	100%
Cc1sc(C(=O)NC2COC2)cc1-n1cc(NC(=O)Nc2c(F)cccc2Cl)cn1	MAP2K6	enzyme activity, inhibitor	10 µM	remaining activity	86.4%
CN(C)C(=O)Cn1cc(-c2nc(C3(c4ccc(-c5cnc(N)nc5)cc4)CC3)no2)cn1	MAP2K6	cell-free assay, competition with immobilised ligand	1 µM	remaining binding	100%
COc1cc2ncnc(Nc3ccc(Oc4ccccc4)cc3C)c2cc1OC	MAP2K6	enzyme activity, inhibitor	1 µM	inhibition	3%
